Screening data (PubChem BioAssay)
Compounds with a hit are over-represented: about 3.5% of the library has one in this group of screens.
MrgX1 agonist: human MrgX1 receptor agonism, primary screen. Q96LB2. MrgX1-HEK293 cells, Fluo-4 calcium fluorescence, agonist mode; active compounds read high. B-score at 10 µM. 0.44% of 310,000 active. AID 588627;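 active = calcium response B-score plate-corrected fluorescence ratio at least 3 library SD, with starting fluorescence B-score inside 5 SD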
Target sequence (Q96LB2 whole entry, looked up): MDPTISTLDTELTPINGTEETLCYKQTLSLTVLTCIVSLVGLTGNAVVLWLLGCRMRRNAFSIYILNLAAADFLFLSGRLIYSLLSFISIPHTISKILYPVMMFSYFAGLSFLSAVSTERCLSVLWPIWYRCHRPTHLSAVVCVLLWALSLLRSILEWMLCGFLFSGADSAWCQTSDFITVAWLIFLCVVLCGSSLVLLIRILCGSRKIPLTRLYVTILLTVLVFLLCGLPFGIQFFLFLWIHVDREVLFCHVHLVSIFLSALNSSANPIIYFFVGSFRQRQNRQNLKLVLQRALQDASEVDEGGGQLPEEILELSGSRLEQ
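System – MrgX1-expressing HEK293 cells · Incubation – cells plated overnight, dye loaded 0.5 h 37 °C, 0.5 h room temperature · Technique – kinetic Fluo-4 NW fluorescence of intracellular calcium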
MrgX1 antag: blocks BAM8-22 activation of human MrgX1 receptor | B-score at 10 µM | AID 588676 | MRGX1-HEK293 calcium flux, Fluo-4, BAM8-22 antagonism; active compounds read low | 1.3% of 310,000 active;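 active = calcium-response B-score plate-corrected more than 3 library SD below zero, starting fluorescence within 5 deviations, no agonist response on first addition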;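 note: peak minus trough fluorescence over baseline after final BAM8-22 challenge near maximal dose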
MrgX1 allo act: allosterically activates human MrgX1 receptor signaling; 0.63% of 310,000 active; Q96LB2; MrgX1-HEK293, Fluo-4 calcium flux, FDSS; active compounds read high; B-score at 10 µM;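 active = plate-corrected calcium response at least 3 library SD above typical, normal starting fluorescence, not activating the receptor alone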;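 note: compound read alongside a low EC10 to EC30 dose of BAM8-22 agonist; peak minus trough fluorescence over baseline measured at the second addition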
RGS4 pot: RGS4 potentiation or activation; B-score at 10 µM; HEK293 M3R/inducible RGS4, carbachol calcium flux Fluo4; active compounds read low; 0.92% of 310,000 active;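 active = B-score of the integrated calcium signal more than 4 SD below the library mean, with starting fluorescence not abnormally high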;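 note: negative B-score means reduced calcium response which marks RGS4 activation or potentiation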
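Assay system: Inducible-RGS4 HEK293 cells carrying M3 receptor | Schedule: Compound preincubation 20 min at room temperature before agonist | Signal: Kinetic calcium fluorescence imaging with Fluo4-AM dye, 2 µM | Read-out basis: B score from integrated fluorescence ratio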
RGS4 inh: inhibitors of human RGS4 | B-score at 10 µM | 0.45% of 310,000 active | P49798 | HEK293 M3R/RGS4 inducible, Fluo-4 calcium flux; active compounds read high; triggered by carbachol at its EC20;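 active = B-score, a plate-corrected calcium signal, over three deviations above library mean, with baseline fluorescence within five deviations of library mean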;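 note: RGS4 expression induced by doxycycline in cells with stable M3 receptor; B-score is computed from the integrated fluorescence ratio over baseline after carbachol; higher B-score means a larger calcium signal and so more RGS4 inhibition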
MrgX1 antag conf: confirmation of human MrgX1 receptor antagonists; shares compounds with MrgX1 antag; MrgX1-HEK293, BAM8-22 calcium flux, Fluo-4; active compounds read low; remaining BAM8-22 calcium response % of control (active compounds read low), % at 10 µM; 19% of 2,300 active; AID 602420;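 active = remaining agonist calcium response no higher than 100% minus 3 SD of agonist-only control wells, with starting fluorescence near control levels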;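 note: agonist BAM8-22 given at a near maximal EC90 to ECmax level; peak minus minimum fluorescence divided by baseline after agonist addition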
HEK293 Ca flux: counter-screen for MrgX1 antagonists: effect in parental HEK293 cells. shares compounds with MrgX1 antag. fluorescence ratio F(max-min)/F0 at 10 µM. Fluo-4 calcium fluorescence, FDSS. AID 624111. 2% of 4,000 active;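 active = duplicate-averaged calcium fluorescence ratio at least three times the standard deviation of buffer wells, a nonspecific response in parental cells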
HEK293 Ca counter: MrgX1 allosteric activator counter-screen hit in parental HEK293 cells; 0.4% of 4,000 active; shares compounds with MrgX1 antag; parental HEK293 calcium flux, Fluo-4 fluorescence ratio; active compounds read high; fluorescence ratio F(max-min)/F0 at 10 µM;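 active = calcium fluorescence ratio, averaged over duplicates, at least 3 SD of the buffer-well ratio, meaning a nonspecific response in receptor-free cells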;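 note: untransfected parental HEK293 lacking MrgX1 used as counterscreen for MrgX1 allosteric activators; fluorescence change taken during the second addition on a kinetic imager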
HEK293 Ca cntr2: counter-screen for MrgX1 activators: effect in parental HEK293 cells | fluorescence ratio F(max-min)/F0 at 10 µM | shares compounds with MrgX1 antag | 8.7% of 4,000 active | Fluo-4 calcium fluorescence (FDSS); active compounds read high;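 active = calcium fluorescence ratio at least three times the spread of buffer wells, meaning a non-specific response in parental cells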
* hit, by the source's call; i = inactive; nt = no result given.

SMILES	MrgX1 agonist	MrgX1 antag	MrgX1 allo act	RGS4 pot	RGS4 inh	MrgX1 antag conf	HEK293 Ca flux	HEK293 Ca counter	HEK293 Ca cntr2
Cc1ccc(S(=O)(=O)c2cc3c(=O)n4ccccc4nc3n(Cc3ccco3)c2=N)cc1	i	-4.6*	i	i	i	76%*	i	i	i
CC(C)(C)C#CC(CCc1ccccc1)OS(N)(=O)=O (stereo not drawn)	i	i	i	i	i	nt	nt	nt	nt
CN(C)S(=O)(=O)c1ccc2c(c1)C(CC(=O)O)OC2=O (stereo not drawn)	i	-4.5*	i	i	i	i	i	i	i
CCOc1ccccc1CNC(=O)c1cc2oc3ccccc3c2n1C	i	i	i	i	i	nt	nt	nt	nt
Cc1ccc(Nc2nc3ccccc3c(=O)s2)cc1	i	-7.3*	i	i	i	i	i	i	i
Cc1cccc(OC(=O)Cn2c(C(F)(F)F)nc3ccccc32)c1	i	i	i	i	i	nt	nt	nt	nt
O=C(Cn1c(C(F)(F)F)nc2ccccc21)Nc1ccccc1C(=O)O	i	-5.8*	i	i	i	i	i	i	i
Cc1nc(N)sc1C(=O)OCC(C)C	i	-8.7*	i	i	i	i	i	i	i
CC(C)OCCCNC(=O)c1cn(C)c2ccc(S(=O)(=O)N3CCCC3)cc2c1=O	i	i	i	i	i	nt	nt	nt	nt
CCCOc1cc(CC(=O)NCc2ccco2)ccc1OC	i	i	i	i	i	nt	nt	nt	nt
c1coc(CNc2c3c(nc4ccccc24)CCC3)c1	i	-5.5*	i	i	i	i	i	i	i
Cc1[nH]n(-c2ccccc2)c(=O)c1/C=N/c1nn[nH]n1	i	i	i	i	i	nt	nt	nt	nt
O=C(/C=C/c1c(F)cccc1Cl)N1CCc2ccccc2C1	i	i	i	i	i	nt	nt	nt	nt
CC(C)Cc1ccc(C(C)C(=O)N2CCOCC2)cc1 (stereo not drawn)	i	i	i	i	i	nt	nt	nt	nt
